Screening data (PubChem)
Neddylation inh: blocks human cullin neddylation; 360,000 tested, 0.58% active; P61081+Q13564; TR-FRET cullin neddylation, biochemical; inhibition, % at 25 µM; in the data active = inhibition above about 36%
Target sequence (P61081 whole entry, looked up): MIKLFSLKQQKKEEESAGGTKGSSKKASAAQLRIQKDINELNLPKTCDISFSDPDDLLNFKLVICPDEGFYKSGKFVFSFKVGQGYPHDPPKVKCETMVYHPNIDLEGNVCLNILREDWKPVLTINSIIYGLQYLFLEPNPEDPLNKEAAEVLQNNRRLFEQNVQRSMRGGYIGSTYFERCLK
Target sequence (Q13564 whole entry, looked up): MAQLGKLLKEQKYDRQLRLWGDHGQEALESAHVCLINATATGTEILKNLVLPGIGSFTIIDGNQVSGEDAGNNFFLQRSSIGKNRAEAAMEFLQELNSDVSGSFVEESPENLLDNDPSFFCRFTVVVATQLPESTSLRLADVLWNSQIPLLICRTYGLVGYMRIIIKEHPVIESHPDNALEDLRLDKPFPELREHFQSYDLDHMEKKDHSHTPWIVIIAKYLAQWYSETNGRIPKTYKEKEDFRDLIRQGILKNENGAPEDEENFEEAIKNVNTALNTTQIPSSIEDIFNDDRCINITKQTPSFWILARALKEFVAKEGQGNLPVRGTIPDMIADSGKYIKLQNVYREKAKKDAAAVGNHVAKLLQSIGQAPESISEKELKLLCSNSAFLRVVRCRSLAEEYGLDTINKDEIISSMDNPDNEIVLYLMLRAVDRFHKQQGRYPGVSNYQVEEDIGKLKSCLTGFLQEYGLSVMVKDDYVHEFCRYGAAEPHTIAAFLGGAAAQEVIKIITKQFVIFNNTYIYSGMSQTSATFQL
Arr AP2 block: blocks beta-arrestin peptide binding to AP2 adaptin | 340,000 tested, 0.31% active | FITC-arrestin peptide / GST-AP2 beads, flow cytometry; AP2 beta2 appendage carries R879A mutation | AID 504490 | inhibition, % at 10 µM;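 active = inhibition above a set limit, near 3 SD of compounds lacking own fluorescence, cut at about 54% in these data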;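 also: plate controls were DMSO wells for no effect and 5 µM unlabelled arrestin peptide for full effect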
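System: GST-AP2 R879A bound to glutathione beads, E. coli-expressed. Also added: 50 nM FITC-arrestin peptide. Schedule: compound with beads 12 min RT, then probe 1 h RT. Signal: bead flow cytometry, FITC channel. Read-out basis: percent response.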
DSG3 Ab inh: inhibitors of pemphigus antibody binding to human desmoglein-3; P32926; AID 588358; 310,000 tested, 0.48% active; DSG3-coupled beads, scFv-anti-DSG3-GFP binding, flow cytometry; hits give low values; binding (percent of control), % at 10 µM;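 active = binding more than 3 SD below its plate's average and above zero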;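 also: hits lower antibody fragment binding to DSG3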
Efflux pump mplx: blocks antifungal efflux pumps in multiplex yeast assay; inhibition, % at 10 µM; S. cerevisiae Candida pump triplex, Nile Red efflux; 330,000 tested, 0.44% active; AID 485275;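 active = plate passing quality check with inhibition over a set limit, or well fluorescence over plate mean plus 4 SD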;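 also: Nile Red retained in pooled yeast measured as flow cytometry median fluorescence; 0% = buffer negative control and 100% = Enniatin B positive control; higher means more Nile Red kept so more efflux inhibition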
Yeast cmpd fluor: flagged as fluorescent in efflux inhibitor counter-screen; shares compounds with Efflux pump mplx; S. cerevisiae AD/pABC3, compound fluorescence, flow cytometry; fluorescence ratio to DMSO, % at 10 µM; 1,700 tested, 4% active; AID 588517;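 active = fluorescence ratio to DMSO above its plate's cutoff, the plate mean ratio plus 5 SD, cut at about 210% in these data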;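 also: unstained yeast with no Nile Red so the signal is compound autofluorescence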
Mdr1 pump inh: inhibitors of Candida albicans Mdr1 efflux pump; shares compounds with Efflux pump mplx; S. cerevisiae AD/CaMDR1, Nile Red efflux, flow cytometry; inhibition, % at 10 µM; 1,700 tested, 1% active; in the data active = inhibition above about 26%;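 also: 0% = DMSO vehicle and 100% = reference inhibitor; higher means more Nile Red retained so more efflux inhibition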
CaCdr2 efflux inh: inhibitors of Candida albicans Cdr2 efflux pump | AID 588520 | Nile Red retention ratio vs DMSO, % at 10 µM | shares compounds with Efflux pump mplx | S. cerevisiae AD/CaCDR2, Nile Red retention, flow cytometry | 1,700 tested, 4% active; in the data active = Nile Red retention ratio vs DMSO above about 190%;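 also: higher ratio means more blocking of Cdr2 efflux of the dye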
Cdr1 pump inh: blocks the Candida albicans Cdr1 efflux pump in yeast; 1,700 tested, 1% active; AID 588522; inhibition, % at 10 µM; S. cerevisiae AD/CaCDR1, Nile Red efflux, flow cytometry; shares compounds with Efflux pump mplx;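 active = inhibition above the screen-wide mean plus twice its standard deviation, cut at about 32% in these data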
Numbers without * were called inactive. An excerpt weighted towards active compounds, which were near 1.7% of everything screened.

Screening COc1ccc(/C=C/C(=O)Nc2cccc(S(=O)(=O)N3CCCC3)c2)cc1OC returned Neddylation inh 32.4, Arr AP2 block 40.6, DSG3 Ab inh 108.5, Efflux pump mplx 1.1*, Yeast cmpd fluor 107.9, Mdr1 pump inh -0.3, CaCdr2 efflux inh 87.9 and Cdr1 pump inh -0.1.
Cc1ccc(C)c(S(=O)(=O)Nc2ccc(O)c(Sc3ncn[nH]3)c2)c1 was read as Neddylation inh -6.0, Arr AP2 block -9.0, DSG3 Ab inh 98.4, Efflux pump mplx 0.2, Yeast cmpd fluor 105.0, Mdr1 pump inh -0.4, CaCdr2 efflux inh 97.2 and Cdr1 pump inh -0.1.
Screening Cc1noc(C)c1C(=O)N1CCC2(CC1)Oc1ccc(F)cc1C(=O)C21CC(c2ccc(Cl)cc2)=NO1 (centres undefined) returned Neddylation inh -9.7, Arr AP2 block 0.4, DSG3 Ab inh 105.1, Efflux pump mplx 6.4*, Yeast cmpd fluor 99.8, Mdr1 pump inh 0.0, CaCdr2 efflux inh 97.7 and Cdr1 pump inh 0.0.
`CCOc1ccc(NC(=O)c2ccncc2)cc1` gave Neddylation inh -1.3, Arr AP2 block -1.6, DSG3 Ab inh 103.5 and Efflux pump mplx 0.3.
For CCOC(=O)c1c(O)c2cccc3c2n(c1=O)CC3 the results were Neddylation inh 16.9, Arr AP2 block 18.0, DSG3 Ab inh 105.3, Efflux pump mplx 0.0, Yeast cmpd fluor 100.0, Mdr1 pump inh -0.1, CaCdr2 efflux inh 94.0 and Cdr1 pump inh 0.0.
For COc1ccc(CC(=O)NCC(=O)NC(Cc2ccccc2)C(=O)O)cc1 (centres undefined) the results were Neddylation inh 1.6, Arr AP2 block 2.3, DSG3 Ab inh 98.6 and Efflux pump mplx -0.1.
For O=C1c2cccc3c([N+](=O)[O-])ccc(c23)C(=O)N1O the results were Neddylation inh -64.5, Arr AP2 block -4.0, DSG3 Ab inh 87.1, Efflux pump mplx 4.1*, Yeast cmpd fluor 138.2, Mdr1 pump inh 0.6, CaCdr2 efflux inh 261.6* and Cdr1 pump inh 0.6.
Screening Cc1ccc(CNC(=O)C2CCC(=O)N2Cc2ccc(F)cc2)cc1 (centres undefined) returned Neddylation inh 2.3, Arr AP2 block 6.5, DSG3 Ab inh 128.6 and Efflux pump mplx 0.0.
Cc1cc(OCC(=O)Nc2ccc(S(=O)(=O)N3CCN(C)CC3)cc2)ccc1Br was read as Neddylation inh -9.3, Arr AP2 block -2.7, DSG3 Ab inh 104.3 and Efflux pump mplx -0.2.
Screening CCN(CC)C(=O)Cn1cc(S(=O)(=O)CC(=O)NCCc2ccc(OC)c(OC)c2)c2ccccc21 returned Neddylation inh -53.0, Arr AP2 block -4.0, DSG3 Ab inh 102.8 and Efflux pump mplx 0.1.
O=C1CCCN1CCCNc1ccc2nnc(CCC(=O)N3CCN(c4ccccc4)CC3)n2n1 was read as Neddylation inh 1.3, Arr AP2 block 5.9, Efflux pump mplx 1.3*, Yeast cmpd fluor 98.9, Mdr1 pump inh -0.1, CaCdr2 efflux inh 89.9 and Cdr1 pump inh 0.0.
Screening COc1ccc(NC(=O)N(C)C[C@H]2Oc3c(NC(=O)Nc4c(C)noc4C)cccc3C(=O)N([C@H](C)CO)C[C@@H]2C)cc1 returned Neddylation inh 13.9, Arr AP2 block 0.1, DSG3 Ab inh 110.5, Efflux pump mplx -0.2, Yeast cmpd fluor 100.3, Mdr1 pump inh -0.3, CaCdr2 efflux inh 109.4 and Cdr1 pump inh -0.1.
COc1ccc(OCCSc2nnc(CCNC(=O)c3ccc(OC)cc3)n2C)cc1 was read as Neddylation inh -0.3, Arr AP2 block 10.0, DSG3 Ab inh 107.1, Efflux pump mplx 23.7*, Yeast cmpd fluor 104.6, Mdr1 pump inh -0.1, CaCdr2 efflux inh 106.0 and Cdr1 pump inh -0.1.
For O=[N+]([O-])c1ccc(N2CCc3ccccc3C2)nc1 the results were Neddylation inh -25.5, Arr AP2 block 37.9, DSG3 Ab inh 113.6, Efflux pump mplx 0.6*, Yeast cmpd fluor 109.9, Mdr1 pump inh 0.1, CaCdr2 efflux inh 131.0 and Cdr1 pump inh 0.0.
Screening COc1ccc(OCc2cc(C(=O)N3CCCC(CO)C3)no2)c2ccccc12 (centres undefined) returned Neddylation inh 0.3, Arr AP2 block -8.8, DSG3 Ab inh 104.3 and Efflux pump mplx -0.2.
`COc1ccc(S(=O)(=O)Nc2ccc3c(c2)N(C(C)=O)CCC3)cc1OC` gave Neddylation inh 8.8, Arr AP2 block 22.6, DSG3 Ab inh 133.2, Efflux pump mplx 1.0*, Yeast cmpd fluor 105.6, Mdr1 pump inh 0.0, CaCdr2 efflux inh 100.1 and Cdr1 pump inh 0.3.
For Cc1cccc(C)c1NC(=O)C1CC2CCC1C2 (centres undefined) the results were Neddylation inh -7.5, Arr AP2 block 5.9, DSG3 Ab inh 96.5, Efflux pump mplx 0.8*, Yeast cmpd fluor 113.1, Mdr1 pump inh 0.3, CaCdr2 efflux inh 120.5 and Cdr1 pump inh 0.1.
For O=C(CCS(=O)(=O)c1ccccc1F)Nc1ccc(N2CCN(Cc3ccccc3)CC2)cc1 the results were Neddylation inh 8.6, Arr AP2 block 2.6, DSG3 Ab inh 108.4, Efflux pump mplx 1.9*, Yeast cmpd fluor 109.5, Mdr1 pump inh -0.2, CaCdr2 efflux inh 89.3 and Cdr1 pump inh -0.1.
CC(Nc1nc(-c2ccccc2)nc2ccccc12)c1ccccc1 (centres undefined) was read as Neddylation inh -4.1, Arr AP2 block -3.1, DSG3 Ab inh 98.3, Efflux pump mplx 1.9*, Yeast cmpd fluor 100.0, Mdr1 pump inh -0.1, CaCdr2 efflux inh 106.3 and Cdr1 pump inh -0.1.
`CC(Oc1ccc(F)cc1)C(=O)Nc1ccccc1C(=O)N1CCCCC1` (centres undefined) gave Neddylation inh -5.8, Arr AP2 block 25.4 and Efflux pump mplx 0.0.
Screening Cn1nccc1-c1ccc(C(=O)NCc2ccc(Cl)cc2)c2occc12 returned Neddylation inh 2.9.
`C[C@@]12C(=O)Nc3cc(Cl)ccc3C(=O)N1[C@H]1c3cc(Cl)ccc3OC[C@@H]1[C@@H]2c1ccccc1` gave Neddylation inh -485.1, Arr AP2 block 10.3, DSG3 Ab inh 95.0, Efflux pump mplx 0.1, Yeast cmpd fluor 96.6, Mdr1 pump inh -0.1, CaCdr2 efflux inh 101.8 and Cdr1 pump inh 0.0.
N#CCCn1cc(/C=C(\C#N)c2nc3ccccc3s2)c(-c2ccc(F)cc2)n1 was read as Neddylation inh 35.9, Arr AP2 block 0.9, DSG3 Ab inh 95.1, Efflux pump mplx 0.5, Yeast cmpd fluor 82.2, Mdr1 pump inh 0.0, CaCdr2 efflux inh 99.6 and Cdr1 pump inh -0.2.
For COc1ccc(C(C)n2c(C)c3c(C)nnc(C)c3c2C)cc1 (centres undefined) the results were Neddylation inh 10.7, Arr AP2 block 13.7, DSG3 Ab inh 104.2, Efflux pump mplx 6.7*, Yeast cmpd fluor 105.8, Mdr1 pump inh -0.1, CaCdr2 efflux inh 102.9 and Cdr1 pump inh 0.0.
`COC(=O)C[C@@H]1OC[C@H](C(C)C)N1S(=O)(=O)c1ccc(C)cc1` gave Neddylation inh -14.3.
